T cell HTS – modulates CD8 T cell binding to vesicles. 2C CD8+ T cell-vesicle binding, flow cytometry; stronger effect = lower value. actives 0.068% (n = 330,000). AID 2052. response (vesicle binding), % at 7 µM;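 active = response, share of CD8 T cells binding vesicles, and their 90th percentile fluorescence all below set limits, cut at about 80% in these data, passing the limit was not always enough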;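 also: values below 100% mean blocked vesicle binding to the CD8+ T cells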
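System: murine 2C transgenic CD8+ T lymphocytes; also added: QL9-loaded Drosophila micro-vesicles; times: binding 1.5 h at 37 °C; measured by: flow cytometry, PE anti-B7-1 (FL2) versus Alexa647 anti-CD8 (FL8), PFA-fixed; control set: Peptide-free naked vesicles (low) and QL9 vesicles with 0.7% DMSO vehicle (high)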
Exocytosis inh – lytic granule exocytosis inhibition. actives 0.66% (n = 360,000). TALL-104 LAMP-1 surface exposure, flow cytometry; cells stimulated with thapsigargin and PMA. inhibition, % at 10 µM. AID 651702;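 active = inhibition above about 55%, limit read from the data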
V-ATPase pH – regulators of yeast V-ATPase proton transport | S. cerevisiae, pHLuorin cytosolic pH fluorescence | response, % at 10 µM | actives 0.37% (n = 350,000) | AID 504577; in the data active = response mostly above about 7.3%, no sharp cut-off; inactive = mostly below about 5.4%; also: actives read high
MPTP inh – blocks calcium-induced mitochondrial swelling. isolated mouse mitochondria, Ca2+ swelling absorbance, 30 min. inhibition, % at 10 µM. actives 1.4% (n = 360,000). AID 602449;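 active = inhibition of 50% or more, scaled per plate between neutral and stimulator controls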;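 also: 0% = DMSO wells given calcium and 100% = 1 mM EGTA wells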
rCAG RNA binder – r(CAG) repeat RNA binding. TO-PRO-1 dye displacement fluorescence. inhibition, % at 3 µM. actives 1.3% (n = 370,000);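 active = inhibition above the plate cutoff, the mean of all test compounds on that plate plus 3 SD, cut at about 35% in these data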;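 also: 0% = DMSO alone and 100% = 100 µM mitoxantrone as full dye displacement; higher means more dye released from RNA so lower well fluorescence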
B2AR ag – human beta-2 adrenergic receptor agonism by FAP | response, % (test concentration not listed) | actives 0.43% (n = 340,000) | Am2.2-beta2AR cells, FAP receptor internalization, flow cytometry | AID 504454;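 active = response above a set limit, near 3 SD of response in nonfluorescent compounds, cut at about 42% in these data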
Target sequence (P07550 whole entry, looked up): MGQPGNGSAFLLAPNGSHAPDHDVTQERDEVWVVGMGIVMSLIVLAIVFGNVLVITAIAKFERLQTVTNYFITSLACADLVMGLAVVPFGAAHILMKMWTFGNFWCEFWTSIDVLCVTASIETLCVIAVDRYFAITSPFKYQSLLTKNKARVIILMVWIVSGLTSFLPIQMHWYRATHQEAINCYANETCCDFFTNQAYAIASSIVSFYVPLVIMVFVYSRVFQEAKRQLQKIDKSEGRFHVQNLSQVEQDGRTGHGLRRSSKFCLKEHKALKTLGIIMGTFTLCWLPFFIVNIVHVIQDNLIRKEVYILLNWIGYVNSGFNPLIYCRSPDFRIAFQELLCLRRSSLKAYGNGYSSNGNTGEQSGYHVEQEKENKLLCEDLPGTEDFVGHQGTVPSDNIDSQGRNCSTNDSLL
* marks the source's active call; other numbers are inactive results; i = inactive; . = no result shown; ! = not active in a repeat. An excerpt weighted towards active compounds, which were near 3.8% of everything screened.

SMILES	T cell HTS	Exocytosis inh	V-ATPase pH	MPTP inh	rCAG RNA binder	B2AR ag
O=C1c2ccccc2C(=O)N1SC1CCCCC1	463.6	87.1*	1.3	2.5	-1.8	-2.1
Cc1ccc(S(=O)(=O)/N=C(\Sc2ccccc2)c2ccccc2)cc1	181.2	65.4*	-7.7	10.8	0.5	14.5
C/C(CC(=O)Nc1ccc(Cl)c(C(F)(F)F)c1)=N\NC(=O)c1cc2ccccc2cc1O	525.6	0.1	-0.5	49.2	50.7*	0.6
O=[N+]([O-])c1ccc(N/N=C/c2ccccc2O)cc1	191.2	64.8*	-4.5	9.8	27.1	8.5
CCOC(=O)CC[C@@H]1CC[C@]2(CCCN(Cc3nccs3)C2)O1	.	.	.	.	1.1	.
Cc1nn(C)c(C)c1CN(C)S(=O)(=O)c1ccc(F)cc1	135.3	2.5	0.0	-0.7	-5.5	5.3
COc1ccc(-c2cc(C(F)F)n3ncc(C(=O)n4ccnc4C)c3n2)cc1	189.4	8.7	-1.9	-1.3	1.8	48.0*
N#Cc1cc(C(=O)c2cc(Cl)ccc2O)cn(-c2ccccc2)c1=O	i	-6.5	-1.1	-0.8	1.5	-0.5
N#Cc1ccc(N=c2ssnc2Cl)cc1	i	99.3*!	1.9	1.7	-0.9	3.8
CN(Cc1ccccc1)C(=O)OCc1cn(Cc2cccc(F)c2)nn1	.	.	.	.	-0.1	.
Nc1nc(Cn2nnc(-c3ccccc3F)n2)nc(N2CCOCC2)n1	283.3	-2.0	1.1	-2.7	-4.4	51.6*
COC(=O)C1CN(Cc2cn(Cc3ccc(OC)cc3)nn2)CCS(=O)(=O)N1Cc1ccc(OC)cc1 (stereo not drawn)	.	.	.	.	7.2	.
CCOc1ccc(N(CC(=O)NC2CCCCC2)C(=O)Cn2nnc(-c3ccc(C)o3)n2)cc1	.	-4.6	-2.6	0.8	-4.2	3.3
O=C(N/N=C/c1ccc[nH]1)c1cc2ccccc2cc1O	106.7	14.9	-2.2	-0.3	33.3	46.2*
O=C(Nc1cccc(NC(=O)c2ccc(Br)o2)n1)c1ccc(Br)o1	320.0	-4.0	-2.8	-1.0	6.2	12.6
Cc1ccc(C=NNc2nc3c([nH]2)c(=O)n(C)c(=O)n3C)cc1	.	83.6*	-2.3	0.6	5.7	7.8
COc1ccc(CNCC#CC2=CCCCC2)c(OC)c1	.	.	.	.	1.6	.
O=C(Nc1cccnc1)c1ccc(CSc2ccccc2)cc1	221.1	-0.1	-0.3	-0.2	1.1	1.5
N#Cc1c(Oc2ccc3ccccc3c2)sc(C(=O)c2ccccc2)c1N	136.1	41.9	-25.6	1.6	2.5	-3.9
COC(=O)CC#C[C@H](C)[C@@H](NS(=O)(=O)c1ccc([N+](=O)[O-])cc1)C(C)(C)C	.	.	.	.	2.9	.
O=C(c1ccccn1)C1CCCN(Cc2cn[nH]c2-c2cc3ccccc3o2)C1 (stereo not drawn)	244.7	-3.3	16.1*	0.4	-6.5	4.4
CC(C)(C)N(Cc1cn(CC2CCCCC2)nn1)S(=O)(=O)c1ccccc1Br	.	.	.	.	0.8	.
O=C(O)c1cc(-c2cccc3ccccc23)nc2ccccc12	426.4	-0.7	-0.2	0.6	-0.9	7.1
Cc1ccccc1Cn1cc(COC(=O)NCC(C)C)nn1	.	.	.	.	-0.6	.
O=C1C(C2=C(O)c3ccccc3C2=O)=Nc2ccccc21	784.5	11.2	2.6	10.8	44.1*	.
SMILES	T cell HTS	Exocytosis inh	V-ATPase pH	MPTP inh	rCAG RNA binder	B2AR ag
CC(C)c1nc2oc3c(NCC4CCCO4)ncnc3c2c2c1COC(C)(C)C2 (stereo not drawn)	.	-1.6	-2.3	0.6	-7.2	-3.6
COc1cc(/C=C(\C#N)c2nc3ccccc3s2)ccc1OCC(=O)Nc1ccccc1	497.6	-0.9	-1.9	2.1	.	76.0*
C=CCOc1cccc(C(=O)/C=C2/C(=O)Nc3ccccc32)c1	282.3	51.2	-0.6	-2.2	10.4	78.5*
O=C(/C=C/c1cccs1)NC(=S)NNC(=O)c1ccccc1O	251.4	0.5	1.8	9.6	37.6*	5.4
Cc1cccc(OCC(O)Cn2ccnc2C)c1 (stereo not drawn)	107.3	-2.6	13.2*	0.0	-0.3	4.6
Cc1ccc(-c2ccc(/C=C3\SC(N4CCOCC4)=NC3=O)o2)cc1	245.7	60.0*	1.5	2.9	11.6	2.7
O=C(/C=C/c1ccco1)NC(=S)Nc1cc(-c2nc3ccccc3s2)ccc1Cl	396.5	-8.1	2.1	1.4	45.8*	-2.9
Cc1cc(C)c2c(=O)n(CC(=O)Nc3cccc(Cl)c3C)sc2n1	39.7	65.2*	-2.3	16.9	0.5	-9.0
